For data set [1], the target named is Beta-1 adrenergic receptor (Homo sapiens, UniProt P08588). The experiment in a line: Agonist activity at human beta-1 adrenergic receptor expressed in CHO cells assessed as cAMP level. The format is functional, cell-based.
For data set [2], the target named is Beta-2 adrenergic receptor (Homo sapiens, UniProt P07550). In words: Agonist activity at human beta-2 adrenergic receptor expressed in CHO cells assessed as cAMP level. It is filed as functional, cell-based.
For data set [3], the target named is T1, Beta-3 adrenergic receptor (Homo sapiens, UniProt P13945). The experiment in a line: Agonist activity at human beta-3 adrenergic receptor expressed in CHO cells assessed as cAMP level. The format is functional, cell-based. The method, boiled down: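 cAMP accumulation measured in CHO cells expressing the human β receptor. Intrinsic activity is the compound's maximal response as a percentage of the maximal isoproterenol response.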
Target sequence in this assay (P13945 whole entry): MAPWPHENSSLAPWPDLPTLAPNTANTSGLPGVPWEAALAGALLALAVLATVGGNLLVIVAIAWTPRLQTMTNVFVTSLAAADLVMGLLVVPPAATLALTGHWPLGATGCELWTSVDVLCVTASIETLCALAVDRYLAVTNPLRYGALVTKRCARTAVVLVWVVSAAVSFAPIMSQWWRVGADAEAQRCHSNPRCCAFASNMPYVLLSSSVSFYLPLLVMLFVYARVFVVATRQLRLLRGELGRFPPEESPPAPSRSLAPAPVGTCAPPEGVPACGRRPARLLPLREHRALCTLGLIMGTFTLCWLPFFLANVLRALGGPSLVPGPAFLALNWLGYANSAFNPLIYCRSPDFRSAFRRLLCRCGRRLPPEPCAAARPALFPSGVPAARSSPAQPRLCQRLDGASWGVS
On the technique in general: cAMP levels reflect the balance of adenylyl cyclase and phosphodiesterase activity.

Data set [4] deals with T1, Beta-3 adrenergic receptor. In words: Agonist activity at human beta-3 adrenergic receptor expressed in CHO cells assessed as cAMP level relative to isoproterenol. It is filed as functional, cell-based. Put shortly:
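CHO cells expressing human β3 adrenergic receptor; agonism read out as cAMP level. Intrinsic activity taken as the compound's maximal response expressed as percentage of the maximal response to isoproterenol at […]; n = 3.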
Target sequence in this assay (P13945 whole entry, looked up): as the sequence (P13945 whole entry) above

A further data set concerns Cardiac atrium. In words: Effect on rat atrial tachycardia assessed as increase in heart rate. It is filed as functional. Put shortly: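 Isolated rat atria were used to score tachycardia. The value is the maximal response, or the response at a single fixed high agonist level when no maximum was reached.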
Data set [5] addresses Beta-3 adrenergic receptor (Rattus norvegicus, UniProt P26255). The experiment in a line: Agonist activity at rat beta-3 adrenergic receptor. The format is functional.
Data set [6] has as its system Rattus norvegicus. In words: Reduction in respiratory quotient in diet induced obese Long Evans rat at 10 mg/kg, po after 20 hrs relative to control. It is filed as functional. The arrangement: scale not given: the % may be the effect or the level left. Put shortly: (§1)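 Diet-induced obese Long Evans rats received one oral dose (1 or 10 mg/kg) or vehicle. Indirect calorimetry tracked respiratory quotient over 24 h. RQ reduction and energy expenditure increase were expressed as % versus vehicle over 20 h. Food consumption was recorded in g. Statistical significance was assessed against vehicle.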

Data set [7] deals with Rattus norvegicus. The experiment in a line: Reduction in respiratory quotient in diet induced obese Long Evans rat at 1 mg/kg, po after 20 hrs relative to control. The format is functional. On the set-up: scale not given: the % may be the effect or the level left. Put shortly: as §1
The nature of data set [8]: Oral bioavailability in rat […]. The format is ADME, organism-based. The note with it: in vivo.
Data set [9] has as its system Rattus norvegicus. The experiment in a line: Increase in energy expenditure in diet induced obese Long Evans rat at 1 mg/kg, po after 20 hrs relative to control. It is filed as functional. Put shortly:
as §1

Data set [10] concerns Rattus norvegicus. In words: Effect on food consumption in diet induced obese Long Evans rat at 10 mg/kg, po. It is filed as functional. The method, boiled down: as §1
Data set [11] relates to Rattus norvegicus. The experiment in a line: Increase in energy expenditure in diet induced obese Long Evans rat at 10 mg/kg, po after 20 hrs relative to control. The format is functional. Put shortly: as §1
The subject of data set [12] is Rattus norvegicus. The experiment in a line: Effect on food consumption in diet induced obese Long Evans rat at 1 mg/kg, po. It is filed as functional. The method, boiled down:
as §1

A short description of data set [13]: Oral bioavailability in F344 rat. The note with it: in vivo.

Broadly, the EC50 is the concentration at which the effect is half-maximal. As a reminder, the Emax is the maximal effect, on the per cent scale that the assay sets. Usually bioavailability stands for the share of a dose that reaches the circulation, judged against a reference dose that is usually intravenous.

Beta-1 adrenergic receptor, sequence (P08588 whole entry): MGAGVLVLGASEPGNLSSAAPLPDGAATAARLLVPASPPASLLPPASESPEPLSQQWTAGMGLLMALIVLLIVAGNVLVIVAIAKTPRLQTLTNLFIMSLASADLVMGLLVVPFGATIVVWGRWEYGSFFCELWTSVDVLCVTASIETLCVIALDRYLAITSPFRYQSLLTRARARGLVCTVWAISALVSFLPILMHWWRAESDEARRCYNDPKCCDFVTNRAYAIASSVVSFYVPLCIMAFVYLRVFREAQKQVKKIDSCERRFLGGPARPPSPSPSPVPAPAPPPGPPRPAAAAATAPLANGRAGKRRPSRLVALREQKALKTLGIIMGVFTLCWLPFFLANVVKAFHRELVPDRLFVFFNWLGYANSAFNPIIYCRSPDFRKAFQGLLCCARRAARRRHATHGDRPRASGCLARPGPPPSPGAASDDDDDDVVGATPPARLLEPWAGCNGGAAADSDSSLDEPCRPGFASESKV
Beta-2 adrenergic receptor, sequence (P07550 whole entry): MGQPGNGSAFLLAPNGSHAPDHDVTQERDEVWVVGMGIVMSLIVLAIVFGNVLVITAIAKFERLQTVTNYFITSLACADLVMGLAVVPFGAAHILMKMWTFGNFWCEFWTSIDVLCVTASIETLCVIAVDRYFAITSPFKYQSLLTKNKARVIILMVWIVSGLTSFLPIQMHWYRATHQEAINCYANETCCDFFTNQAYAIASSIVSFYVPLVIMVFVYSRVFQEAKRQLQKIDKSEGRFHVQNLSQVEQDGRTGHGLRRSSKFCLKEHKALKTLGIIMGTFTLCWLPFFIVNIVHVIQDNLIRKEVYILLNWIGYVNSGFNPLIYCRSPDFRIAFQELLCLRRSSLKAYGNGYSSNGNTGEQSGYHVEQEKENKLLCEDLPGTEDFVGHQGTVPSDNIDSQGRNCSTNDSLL
Beta-3 adrenergic receptor (Rattus norvegicus, UniProt P26255), sequence (P26255 whole entry): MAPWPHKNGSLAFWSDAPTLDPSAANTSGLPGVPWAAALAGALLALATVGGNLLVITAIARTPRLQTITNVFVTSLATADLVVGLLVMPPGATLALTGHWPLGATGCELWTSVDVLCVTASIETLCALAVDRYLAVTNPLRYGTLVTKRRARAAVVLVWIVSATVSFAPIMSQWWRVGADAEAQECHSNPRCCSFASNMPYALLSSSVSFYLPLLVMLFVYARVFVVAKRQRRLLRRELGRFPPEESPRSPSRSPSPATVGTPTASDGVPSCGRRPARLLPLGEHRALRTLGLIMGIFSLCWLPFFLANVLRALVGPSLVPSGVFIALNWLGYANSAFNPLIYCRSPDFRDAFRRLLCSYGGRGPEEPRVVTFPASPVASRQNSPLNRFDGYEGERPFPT

Regarding `CC(C)C1C(=O)Nc2cccc(OC[C@@H](O)CNC(C)(C)Cc3ccc(Oc4ccc(C(N)=O)cn4)cc3)c21` (stereo not given in full), the half-maximal effective concentration (EC50) in data set [1] was > 10000 nM; in [2], > 10000 nM; in data set [3], 13.9 nM. Moreover, the Emax in data set [4] turned out to be 41.7%.

As to `CC(C)(Cc1ccc(Oc2ccc(C(N)=O)cn2)cc1)NC[C@H](O)COc1cccc2c1CC(=O)N2`, the EC50 in data set [1] was > 10000 nM; in data set [2] it was > 10000 nM; in data set [3], 24.4 nM. Besides, in the data set on Cardiac atrium, the Activity came out at 19.5%. In addition, the maximum response (Emax) in data set [4] stood at 50.5%.

Turning to `CC(C)(Cc1ccc(Oc2ccc(C(N)=O)cn2)cc1)NC[C@H](O)COc1cccc2c1C1(CC1)C(=O)N2`, the half-maximal effective concentration (EC50) in data set [1] came to 58.3 nM; in data set [2], 35.2 nM; in data set [3], 6.6 nM. Besides, the Activity in the data set on Cardiac atrium came to 13.2%. In addition, the maximal effect (Emax) in [4] is 76.8%.

As for `CC(C)(Cc1ccc(Oc2ccc(C(N)=O)cn2)cc1)NC[C@H](O)COc1cccc2c1C1(CCC1)C(=O)N2`, the concentration giving a half-maximal response (EC50) in data set [1] was > 10000 nM; in data set [2], > 10000 nM; in [3] it was 17.6 nM. Moreover, the Activity in the data set with Cardiac atrium was 14.8%. Further, the Emax in data set [4] was found to be 71.2%.

For `CC(C)(Cc1ccc(Oc2ccc(C(N)=O)cn2)cc1)NC[C@H](O)COc1cccc2c1C1(CCCC1)C(=O)N2`, the EC50 in [1] is > 10000 nM; in data set [2], > 10000 nM; in data set [3], 10.6 nM. Also, the Activity with Cardiac atrium was 8.6%. Further, the Emax in data set [4] came out at 66.3%.

As to `CCC1(CC)C(=O)Nc2cccc(OC[C@@H](O)CNC(C)(C)Cc3ccc(Oc4ccc(C(N)=O)cn4)cc3)c21`, the EC50 in data set [1] is > 10000 nM; in data set [2], > 10000 nM; in data set [3] it was 2.7 nM. Also, the Activity in the data set on Cardiac atrium came to 2%. Also, the Emax in data set [4] was 14.2%.

Consider `CC(C)(Cc1ccc(Oc2ccc(C(N)=O)cn2)cc1)NC[C@H](O)COc1cccc2c1C1(CCCCC1)C(=O)N2`, for which the EC50 in data set [1] was > 10000 nM; in data set [2] it was > 10000 nM; in data set [3], 8.3 nM. The Activity in the data set on Cardiac atrium turned out to be 16%. Moreover, the Emax in [4] is 41%.

Consider `CC1C(=O)Nc2cccc(OC[C@@H](O)CNC(C)(C)Cc3ccc(Oc4ccc(C(N)=O)cn4)cc3)c21` (stereo not given in full), for which the concentration giving a half-maximal response (EC50) in [1] is > 10000 nM; in data set [2] it was > 10000 nM; in [3], 12 nM. Moreover, the Activity in the data set on Cardiac atrium stood at 10.4%. In addition, the Emax in data set [4] was 72.6%.

As to `CC(C)(Cc1ccc(Oc2ccc(C(N)=O)cn2)cc1)NC[C@H](O)COc1cccc2c1C(C)(C)C(=O)N2`, the EC50 in data set [1] is > 10000 nM; in data set [5], 6.5 nM; in data set [2], > 10000 nM; in [3], 5.2 nM. The Activity in the data set with Rattus norvegicus [6] was 45%; in the data set with Rattus norvegicus [7], 31%; in the data set with Rattus norvegicus [9], 8%; with Rattus norvegicus [10], 11.8 g; with Cardiac atrium, 9.7%; in the data set with Rattus norvegicus [11] it was 14%. The same compound yielded an Activity with Rattus norvegicus [12] of 13.7 g. The bioavailability in data set [8] and in data set [13] was 10% each time. In [4], the maximum response (Emax) turned out to be 67.9%.

Turning to `CC(C)(Cc1ccc(Oc2ccc(C(N)=O)cn2)cc1)NC[C@H](O)COc1cccc2c1C(Cc1ccccc1)C(=O)N2` (stereo not given in full), the EC50 was > 10000 nM in data set [1], > 10000 nM in data set [2] and 12.3 nM in data set [3]. The Emax in data set [4] is 15.6%.

Turning to `CC(C)CC1C(=O)Nc2cccc(OC[C@@H](O)CNC(C)(C)Cc3ccc(Oc4ccc(C(N)=O)cn4)cc3)c21` (stereo not given in full), the EC50 in data set [1] was > 10000 nM; in data set [2] it was > 10000 nM; in data set [3] it was 14 nM. The Emax in data set [4] was 49.4%.

Take `CC(C)(Cc1ccc(Oc2ccc(C(N)=O)cn2)cc1)NC[C@H](O)COc1cccc2c1C(Cc1ccccc1)(Cc1ccccc1)C(=O)N2`: the EC50 in data set [1] is > 10000 nM; in data set [2], > 10000 nM; in data set [3] it was 268 nM. Moreover, in [4], the maximum response (Emax) came to 48.5%.

For the origin of these results see ChEMBL document CHEMBL1140547, “Potent oxindole based human beta3 adrenergic receptor agonists” (Bioorg Med Chem Lett, 2007).
